We go through seven molecules from ChEMBL document CHEMBL1151750, “The fourth molybdenum containing enzyme mARC: cloning and involvement in the activation of N-hydroxylated prodrugs” (J Med Chem, 2008).

Common to all, as to assay type: microsomes
What all share (conditions): Microsome

Assay [1] has as its target T1, Mitochondrial amidoxime-reducing component 1 (Homo sapiens) (UniProt Q5VT66).
T1 sequence (whole entry): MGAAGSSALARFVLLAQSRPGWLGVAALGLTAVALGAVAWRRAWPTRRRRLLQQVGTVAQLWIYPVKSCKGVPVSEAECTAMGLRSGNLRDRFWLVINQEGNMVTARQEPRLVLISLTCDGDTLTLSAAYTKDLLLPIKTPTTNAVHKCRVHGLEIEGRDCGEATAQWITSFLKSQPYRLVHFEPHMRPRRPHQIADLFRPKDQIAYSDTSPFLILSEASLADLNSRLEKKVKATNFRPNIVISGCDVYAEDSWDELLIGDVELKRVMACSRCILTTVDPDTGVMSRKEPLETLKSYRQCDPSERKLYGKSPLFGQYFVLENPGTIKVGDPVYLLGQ
Nature of the assay: Specific activity at molybdenum cofactor/metal-free precursor molybopterin bound human recombinant mARC1 expressed in Escherichia coli TP1000 assessed as reduction to debrisoquine in complete reconstituted system containing microsomal cyt b5, NADH and microsomal NADH cyt b5 reductase per mg of protein at 0.5 mM by HPLC analysis. Put shortly: (§1)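 His6-tagged human mARC1 expressed in E. coli TP1000 (22 °C, IPTG induction, 1 mM sodium molybdate added) and Ni-NTA purified. Assay mix: 100 µg mARC1, 0.05 U pig liver microsomal NADH cyt b5 reductase, 200 pmol microsomal cyt b5, 0.5 mM N-hydroxylated substrate, 1 mM NADH, 100 mM potassium phosphate pH 6.0. Omitted components as stated per line. Aerobic, 37 °C, 3 min preincubation, NADH start, 15 or 20 min, methanol stop. Product quantified by HPLC; mean ± SD, n=4.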

For assay [2], the target named is T1, Mitochondrial amidoxime-reducing component 1 (Homo sapiens). Nature of the assay: Specific activity at molybdenum cofactor/metal-free precursor molybopterin bound human recombinant mARC1 expressed in Escherichia coli TP1000 assessed as reduction to pentamidine monoamidoxime in complete reconstituted system containing microsomal cyt b5, NADH and microsomal NADH cyt b5 reductase per mg of protein at 0.5 mM by HPLC analysis. Put shortly: as §1

Assay [3] shares this target. In words: Specific activity at molybdenum cofactor/metal-free precursor molybopterin bound human recombinant mARC1 expressed in Escherichia coli TP1000 assessed as reduction to pentamidine in complete reconstituted system containing microsomal cyt b5, NADH and microsomal NADH cyt b5 reductase per mg of protein at 0.5 mM by HPLC analysis. The procedure, abridged:
as §1

The target is the same in assay [4]. In words: Specific activity at molybdenum cofactor/metal-free precursor molybopterin bound human recombinant mARC1 expressed in Escherichia coli TP1000 assessed as reduction to diminazene in complete reconstituted system containing microsomal cyt b5, NADH and microsomal NADH cyt b5 reductase per mg of protein at 0.5 mM by HPLC analysis. Put shortly: as §1
Assay [5] has the same target. Nature of the assay: Specific activity at molybdenum cofactor/metal-free precursor molybopterin bound human recombinant mARC1 expressed in Escherichia coli TP1000 assessed as reduction to diminazene monoamidoxime in complete reconstituted system containing microsomal cyt b5, NADH and microsomal NADH cyt b5 reductase per mg of protein at 0.5 mM by HPLC analysis. The procedure, abridged: as §1

Assay [6] has the same target. Nature of the assay: Specific activity at molybdenum cofactor/metal-free precursor molybopterin bound human recombinant mARC1 expressed in Escherichia coli TP1000 assessed as reduction to melagatran in complete reconstituted system containing microsomal cyt b5, NADH and microsomal NADH cyt b5 reductase per mg of protein at 0.5 mM by HPLC analysis. Put shortly: as §1

Assay [7] shares this target. Nature of the assay: Specific activity at molybdenum cofactor/metal-free precursor molybopterin bound human recombinant mARC1 expressed in Escherichia coli TP1000 assessed as reduction to guanabenz in complete reconstituted system containing microsomal cyt b5, NADH and microsomal NADH cyt b5 reductase per mg of protein at 0.5 mM by HPLC analysis. Put shortly:
as §1

Assay [8] has the same target. Nature of the assay: Specific activity at molybdenum cofactor/metal-free precursor molybopterin bound human recombinant mARC1 expressed in Escherichia coli TP1000 assessed as reduction to benzamidine in reconstituted system containing microsomal cyt b5 and NADH without microsomal NADH cytochrome b5 reductase per mg of protein at 0.5 mM by HPLC analysis. Put shortly: as §1

For assay [9] the target is unchanged. Nature of the assay: Specific activity at molybdenum cofactor/metal-free precursor molybopterin bound human recombinant mARC1 expressed in Escherichia coli TP1000 assessed as reduction to benzamidine in reconstituted system containing NADH and microsomal NADH cyt b5 reductase without microsomal cytochrome b5 per mg of protein at 0.5 mM by HPLC analysis. Put shortly: as §1

Assay [10] shares this target. In words: Specific activity at molybdenum cofactor/metal-free precursor molybopterin bound human recombinant mARC1 expressed in Escherichia coli TP1000 assessed as reduction to benzamidine in complete reconstituted system containing microsomal cyt b5, NADH and microsomal NADH cyt b5 reductase per mg of protein at 0.5 mM by HPLC analysis. The procedure, abridged: as §1

For `N/C(=N\O)N1CCc2ccccc2C1`, in assay [1], the Activity stood at 15.9 nmol/min.
Consider `N/C(=N\O)c1ccc(OCCCCCOc2ccc(/C(N)=N/O)cc2)cc1`, for which the Activity turned out to be 0.56 nmol/min in assay [2] and 0.49 nmol/min in assay [3].
Take `N/C(=N\O)c1ccc(/N=N/Nc2ccc(/C(N)=N/O)cc2)cc1`: the Activity in assay [4] was 0.05 nmol/min; in assay [5], 4.31 nmol/min.
In the case of `N/C(=N\O)c1ccc(CNC(=O)[C@@H]2CCN2C(=O)[C@H](NCC(=O)O)C2CCCCC2)cc1`, in assay [6], the Activity came to 0.48 nmol/min.
`N=C(N)c1ccc(OCCCCCOc2ccc(/C(N)=N\O)cc2)cc1`: the Activity in [3] was determined as 6.59 nmol/min.
Take `N=C(NO)N/N=C/c1c(Cl)cccc1Cl`: in assay [7], the Activity was found to be 20.4 nmol/min.
Take `N/C(=N\O)c1ccccc1`: the Activity in [8] was determined as 0.2 nmol/min; in assay [9], 0.23 nmol/min; in assay [10], 1.3 nmol/min.
